Measurements taken from ChEMBL document CHEMBL1926589, “2-Anilinonicotinyl linked 2-aminobenzothiazoles and [1,2,4]triazolo[1,5-b] [1,2,4]benzothiadiazine conjugates as potential mitochondrial apoptotic inducers” (Bioorg Med Chem, 2011).

What was measured:
Format in all cases: functional
Conditions in all cases: read-out: GI
[1] = test system: DU-145; test: Growth inhibition of human DU145 cells at 10 uM by sulforhodamine B assay
Summary of the method: (§1)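 Single-dose 10 µM screen by sulforhodamine B assay, reported as percent inhibition of cell proliferation. Cells grown in medium with 10% heat-inactivated FBS at 37 °C, 5% CO2, and treated at about 70% confluence or in log phase. Compounds dissolved in DMSO; controls received vehicle (<0.5% v/v).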

[2] = Growth inhibition of human 502713 cells at 10 uM by sulforhodamine B assay; summary of the method: as §1
[3] = test system: SiHa; test: Growth inhibition of human SiHa cells at 10 uM by sulforhodamine B assay; summary of the method: as §1
[4] = test system: A549; test: Growth inhibition of human A549 cells at 10 uM by sulforhodamine B assay; summary of the method: as §1
[5] = test system: IMR-32; test: Growth inhibition of human IMR32 cells at 10 uM by sulforhodamine B assay; summary of the method: as §1
[6] = test system: HEp-2; test: Growth inhibition of human Hep2 cells at 10 uM by sulforhodamine B assay; summary of the method: as §1
[7] = test system: SW-620; test: Growth inhibition of human SW620 cells at 10 uM by sulforhodamine B assay; summary of the method: as §1
[8] = test system: OVCAR-5; test: Growth inhibition of human OVCAR5 cells at 10 uM by sulforhodamine B assay; summary of the method: as §1
[9] = test system: HCT-15; test: Growth inhibition of human HCT15 cells at 10 uM by sulforhodamine B assay; summary of the method: as §1
[10] = test system: SK-N-SH; test: Growth inhibition of human SK-N-SH cells at 10 uM by sulforhodamine B assay; summary of the method: as §1

Compound: O=S1(=O)c2ccccc2N(c2ccccc2)c2nc(-c3cccnc3Nc3cc(F)c(F)c(F)c3)nn21
- inhibition of growth at 10 µM [1]: 14%
- inhibition of growth at 10 µM [2]: 14%
- inhibition of growth at 10 µM [3]: 26%
- inhibition of growth at 10 µM [4]: 3%
- inhibition of growth at 10 µM [5]: 48%
- inhibition of growth at 10 µM [6]: 52%
- inhibition of growth at 10 µM [7]: 22%
- inhibition of growth at 10 µM [8]: 2%
- inhibition of growth at 10 µM [9]: 0%
- inhibition of growth at 10 µM [10]: 16%

Compound: O=C(Nc1nc2ccc([N+](=O)[O-])cc2s1)c1cccnc1Nc1ccc(F)c(Cl)c1
- inhibition of growth at 10 µM [1]: 9%
- inhibition of growth at 10 µM [2]: 28%
- inhibition of growth at 10 µM [3]: 13%
- inhibition of growth at 10 µM [4]: 78%
- inhibition of growth at 10 µM [5]: 3%
- inhibition of growth at 10 µM [6]: 61%
- inhibition of growth at 10 µM [7]: 34%
- inhibition of growth at 10 µM [8]: 3%
- inhibition of growth at 10 µM [9]: 0%
- inhibition of growth at 10 µM [10]: 3%

Compound: CN1c2ccccc2S(=O)(=O)n2nc(-c3cccnc3Nc3ccccc3)nc21
- inhibition of growth at 10 µM [1]: 8%
- inhibition of growth at 10 µM [2]: 30%
- inhibition of growth at 10 µM [3]: 0%
- inhibition of growth at 10 µM [4]: 39%
- inhibition of growth at 10 µM [5]: 0%
- inhibition of growth at 10 µM [6]: 0%
- inhibition of growth at 10 µM [7]: 32%
- inhibition of growth at 10 µM [8]: 15%
- inhibition of growth at 10 µM [9]: 0%
- inhibition of growth at 10 µM [10]: 0%

Compound: COc1ccc(Nc2ncccc2-c2nc3n(n2)S(=O)(=O)c2ccccc2N3c2ccccc2)cc1
- inhibition of growth at 10 µM [1]: 5%
- inhibition of growth at 10 µM [2]: 2%
- inhibition of growth at 10 µM [3]: 0%
- inhibition of growth at 10 µM [4]: 0%
- inhibition of growth at 10 µM [5]: 0%
- inhibition of growth at 10 µM [6]: 10%
- inhibition of growth at 10 µM [7]: 14%
- inhibition of growth at 10 µM [8]: 2%
- inhibition of growth at 10 µM [9]: 0%
- inhibition of growth at 10 µM [10]: 0%

Compound: COc1ccc2nc(NC(=O)c3cccnc3Nc3ccccc3)sc2c1
- inhibition of growth at 10 µM [1]: 25%
- inhibition of growth at 10 µM [2]: 11%
- inhibition of growth at 10 µM [3]: 63%
- inhibition of growth at 10 µM [4]: 9%
- inhibition of growth at 10 µM [5]: 26%
- inhibition of growth at 10 µM [6]: 33%
- inhibition of growth at 10 µM [7]: 29%
- inhibition of growth at 10 µM [8]: 6%
- inhibition of growth at 10 µM [9]: 0%
- inhibition of growth at 10 µM [10]: 26%

Compound: O=S1(=O)c2ccccc2N(c2ccccc2)c2nc(-c3cccnc3Nc3ccc(Cl)cc3Cl)nn21
- inhibition of growth at 10 µM [1]: 20%
- inhibition of growth at 10 µM [2]: 19%
- inhibition of growth at 10 µM [3]: 23%
- inhibition of growth at 10 µM [4]: 66%
- inhibition of growth at 10 µM [5]: 11%
- inhibition of growth at 10 µM [6]: 25%
- inhibition of growth at 10 µM [7]: 27%
- inhibition of growth at 10 µM [8]: 8%
- inhibition of growth at 10 µM [9]: 0%
- inhibition of growth at 10 µM [10]: 23%
